MEKK2 mut-MEK5: MEK5 binding signal on mutant MEKK2 PB1, primary screen, biochemical, multiplex bead flow cytometry, Alexa488-MEK5; Alexa488-MEK5 binding to MEKK2 mutant; percent response, % at 10 µM; hit rate 0.35% among 290,000; AID 1530, 2009; in the data active = percent response above about 24%, passing the limit was not always enough
MEKK3 PB1 HTS: modulators of MEKK3-MEK5 PB1 binding, primary screen, biochemical, wildtype MEKK3, multiplex bead flow cytometry, Alexa488-MEK5 | AID 1529, 2009 | Mitogen-activated protein kinase kinase kinase 3 (Homo sapiens), Q99759 | binding response (% of control), % at 10 µM | hit rate 1.4% among 290,000 | bead-based flow cytometry, Alexa488-MEK5 binding to MEKK3; actives lie on both sides; 0 = blocked by unlabeled MEK5, 100 = vehicle;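 active = binding response more than 3 SD above or below the average of its plate-row segment, actives on both sides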;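 also: Alexa488 bead fluorescence after subtracting the streptavidin-only scavenger bead signal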
Target sequence (Q99759 whole entry, looked up): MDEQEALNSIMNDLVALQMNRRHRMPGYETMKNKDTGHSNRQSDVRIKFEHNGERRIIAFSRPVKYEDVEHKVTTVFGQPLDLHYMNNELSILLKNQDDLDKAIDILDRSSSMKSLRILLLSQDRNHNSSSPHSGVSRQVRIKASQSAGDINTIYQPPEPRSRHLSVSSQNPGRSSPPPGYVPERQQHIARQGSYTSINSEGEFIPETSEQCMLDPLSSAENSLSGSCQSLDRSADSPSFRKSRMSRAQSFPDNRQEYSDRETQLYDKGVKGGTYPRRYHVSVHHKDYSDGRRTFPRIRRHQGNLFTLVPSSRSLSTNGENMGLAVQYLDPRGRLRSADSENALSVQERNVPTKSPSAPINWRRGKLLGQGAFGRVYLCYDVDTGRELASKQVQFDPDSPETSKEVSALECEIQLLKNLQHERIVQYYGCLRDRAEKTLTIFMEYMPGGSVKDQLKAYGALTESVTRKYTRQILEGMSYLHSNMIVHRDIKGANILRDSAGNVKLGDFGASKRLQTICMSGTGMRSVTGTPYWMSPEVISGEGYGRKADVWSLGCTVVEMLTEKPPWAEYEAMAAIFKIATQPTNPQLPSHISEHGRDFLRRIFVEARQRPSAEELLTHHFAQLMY
Hep lipid drop: inhibitors of hepatocyte lipid droplet formation, primary screen, imaging, high-throughput imaging, BODIPY stain | AML12 mouse hepatocytes, oleate lipid droplets | hit rate 0.4% among 240,000 | inhibition, % at 6.5 µM;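 active = lipid droplet intensity inhibited by at least 50%, with more than 500 cells counted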
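System: AML12 hepatocytes (mouse). Probe or stimulus: oleic acid at 100 µM to induce lipid droplet formation. Times: overnight treatment with compound plus oleate. Detection: Image-based BODIPY and DAPI two-channel analysis. Evaluation: percent inhibition of filter-corrected integrated lipid droplet intensity per well.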
MEKK2wt PB1 HTS: modulators of MEK5 binding to wildtype MEKK2, primary screen, biochemical, multiplex bead flow cytometry, Alexa488-MEK5 | binding response (% of control), % at 10 µM | Alexa488-MEK5 binding to MEKK2 WT; actives lie on both sides | Mitogen-activated protein kinase kinase kinase 2 (Homo sapiens), Q9Y2U5 | hit rate 1.1% among 290,000 | AID 1531, 2009; in the data active = binding response below about 67% or above about 130%
MEKK2wt confirm: modulators of MEK5 binding to wildtype MEKK2, confirmation, biochemical, single concentration, multiplex bead flow cytometry; shares compounds with MEKK3 PB1 HTS; hit rate 2.4% among 5,900; Alexa488-MEK5 binding to MEKK2 WT; actives lie on both sides; binding response (% of control), % at 10 µM; in the data active = binding response below about 16% or above about 210%; inactive = in between
MEKK2mut-MEK5: mutant MEKK2 PB1-MEK5 binding signal retest – biochemical, single concentration, multiplex bead flow cytometry, confirmation | Alexa488-MEK5 binding to MEKK2 mutant | hit rate 2% among 5,900 | AID 1893, 2009 | percent response, % at 10 µM | shares compounds with MEKK3 PB1 HTS; in the data active = percent response mostly above about 71%, no sharp cut-off; inactive = mostly below about 38%;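 also: higher means compound restores mutant binding toward wildtype level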
MEKK3 confirm: MEKK3 wild-type PB1 binding to MEK5, inhibitors, confirmation, biochemical, bead multiplex flow cytometry, single concentration, wildtype; binding response (% of control), % at 10 µM; shares compounds with MEKK3 PB1 HTS; Alexa488-MEK5 binding to MEKK3; hits give low values; hit rate 1.8% among 5,900; AID 1894, 2009;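 active = binding response below 72% of control, or above a set upper limit, though filed actives all read lower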;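 also: 100% = DMSO only wells and 0% = binding blocked by excess unlabeled MEK5; lower values mean stronger disruption of MEK5 binding to MEKK3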
* marks the source's active call; other numbers are inactive results; . = no result shown; [ ] = remark or other dose. Rows were chosen to be rich in hits. Some 2.6% of all compounds tested hit in one or more screens of this group.

SMILES | MEKK2 mut-MEK5 | MEKK3 PB1 HTS | Hep lipid drop | MEKK2wt PB1 HTS | MEKK2wt confirm | MEKK2mut-MEK5 | MEKK3 confirm
CC(C)CN1CCNC(=O)C1CC(=O)NCCc1ccc(C(F)(F)F)cc1 (stereo not drawn) | 36.0 | 104.0 | -11.0 | 160.0* | 113.0 | 5.0 | 102.0
CC(C)Cn1c(NCCO)nc2ccccc21 | -14.0 | 61.0*[inhibitor] | -7.0 | 70.0 | 100.0 | 9.0 | 101.0
CC1CCN(C(=O)C2CCC(C)(C(=O)O)C2(C)C)CC1 (stereo not drawn) | 1.0 | 135.0* | -2.2 | 109.0 | 105.0 | -6.0 | 104.0
CN(C)CCCNc1nc2sc3c(c2c(=O)n1CCc1ccccc1)CCCCC3 | 49.0 | 111.0 | 7.2 | 183.0* | 166.0 | 45.0 | 108.0
CC(C)(C)n1nnnc1C(c1cccnc1)N(Cc1ccccc1)Cc1cccs1 (stereo not drawn) | -21.0 | 2.0*[inhibitor] | . | 2.0*[inhibitor] | 101.0 | -4.0 | 102.0
CSCC[C@H](NC(=O)[C@@H]1CSC2c3ccccc3C(=O)N21)C(=O)NCc1ccco1 (stereo partly drawn) | 1.0 | 102.0 | -6.3 | 98.0 | . | . | .
N/C(Cc1cccc2ccccc12)=N\OC(=O)Cc1cccs1 | 0.0 | 144.0* | -17.9 | 100.0 | 98.0 | 0.0 | 102.0
Oc1ccc(-c2sc(Nc3ccccc3)n[n+]2-c2ccc(F)cc2)cc1 | 9.0 | 100.0 | 3.4 | 102.0 | . | . | .
OCc1nc2ccccc2n1CC(O)Cn1ccc2ccccc21 (stereo not drawn) | 16.0 | 102.0 | 1.7 | 110.0 | . | . | .
Cc1ccc(S(=O)(=O)N2C(=O)CCC2C(=O)O/N=C(\N)c2ccc([N+](=O)[O-])cc2)cc1 (stereo not drawn) | 1.0 | 99.0 | -7.6 | 97.0 | . | . | .
CCCC(=O)Nc1nc2nc(-c3ccccc3)cc(-c3ccccc3)n2n1 | -17.0 | 0.0*[inhibitor] | . | 0.0*[inhibitor] | 103.0 | 9.0 | 106.0
COc1ccc(C2c3c(ncn(Cc4ccco4)c3=N)Oc3ccc4ccccc4c32)cc1 (stereo not drawn) | 56.0* | 106.0 | -18.5 | 185.0* | 190.0 | 62.0 | 112.0
CCOC(=O)c1csc(COc2ccc(OC)cc2)n1 | -1.0 | 101.0 | 12.4 | 100.0 | . | . | .
CC1(N2CCCCC2)C(=O)c2ccccc2C1=O | 0.0 | 138.0* | -2.2 | 106.0 | 106.0 | 2.0 | 103.0
COc1ccc(CCN2CC34C=CC(O3)C(C(=O)NCc3ccccc3Cl)C4C2=O)cc1OC (stereo not drawn) | 1.0 | 103.0 | -11.0 | 99.0 | . | . | .
Cc1ccccc1-c1nn(-c2ccc(F)cc2F)cc1CNCCN(C)C | 23.0 | 86.0 | 21.0 | 150.0* | 144.0 | 30.0 | 106.0
Cc1ccc(F)cc1CNC(=O)C1CCC(=O)N(CC2CCCCC2)C1 (stereo not drawn) | 0.0 | 102.0 | 11.0 | 100.0 | . | . | .
OC(COc1cccc2ccccc12)CN1CCN(c2cccc(Cl)c2)CC1 (stereo not drawn) | 6.0 | 100.0 | 8.0 | 99.0 | . | . | .
Cc1ccc(C)c(-n2c(SCC(=O)Nc3nnc(C)s3)nnc2-c2ccoc2C)c1 | -21.0 | 2.0*[inhibitor] | . | 2.0*[inhibitor] | 109.0 | 16.0 | 110.0
O=C(NCCO)c1cc2c([nH]c3ccccc32)c(-c2ccccc2)n1 | 1.0 | 100.0 | . | 101.0 | . | . | .
COc1cc(-c2nc(C(=O)NC3CCN(Cc4ccccc4)CC3)cc3c2[nH]c2ccccc23)cc(OC)c1OC | 21.0 | 105.0 | . | 147.0* | 170.0 | 47.0 | 107.0
CCOCCCNC(=O)c1ccc(N2CC3CC(C2)c2cccc(=O)n2C3)c(NC(=O)Nc2cccc(OC)c2)c1 (stereo not drawn) | 5.0 | 102.0 | 0.4 | 102.0 | . | . | .
CC1Cc2cc(-c3csc(NC(=O)Cc4cccs4)n3)ccc2N1S(C)(=O)=O (stereo not drawn) | . | . | -3.5 | . | . | . | .
N/C(=N\N=C\c1ccco1)SC1CC(=O)N(c2ccc(C(=O)O)cc2)C1=O (stereo not drawn) | 5.0 | 135.0* | 23.6 | 123.0 | 110.0 | 0.0 | 100.0
Cc1ccc(S(=O)(=O)NCCNC(=O)CN2CCOCC2)cc1 | 2.0 | 104.0 | 14.6 | 100.0 | . | . | .
SMILES | MEKK2 mut-MEK5 | MEKK3 PB1 HTS | Hep lipid drop | MEKK2wt PB1 HTS | MEKK2wt confirm | MEKK2mut-MEK5 | MEKK3 confirm
Cc1csc(NC(=O)c2ccc(Cl)nc2)n1 | 6.0 | 102.0 | . | 102.0 | . | . | .
O/N=C1\CCCc2c1nc(-c1ccccc1F)n2O | 26.0 | 130.0* | 13.8 | 113.0 | 120.0 | 7.0 | 105.0
CCOc1ccc(N=C(/C(C(=O)C(=O)N2CCOCC2)=C(/O)c2ccccc2)c2ccccc2)cc1 | -37.0 | 49.0*[inhibitor] | -0.5 | 78.0 | 91.0 | -9.0 | 98.0
CCN(CC)CCC(c1ccc2c(c1)OCO2)c1c(O)cc(OC)cc1OC (stereo not drawn) | 12.0 | 119.0 | -2.4 | 150.0* | 116.0 | 3.0 | 105.0
O=S(=O)(c1ccc(Cl)cc1)N1CCC(N2CCOCC2)CC1 | 3.0 | 104.0 | 10.9 | 104.0 | . | . | .
CCN1/C(=C/c2ccc3cccc(C)c3[n+]2CC)Sc2ccccc21 | -27.0 | 73.0 | . | 40.0*[inhibitor] | 62.0 | -21.0 | 95.0
C=CCN(C(=O)CCC(=O)Nc1cc(C)on1)C(C(=O)NC(C)(C)CC)c1cccc(OC)c1OC (stereo not drawn) | -5.0 | 101.0 | -5.0 | 99.0 | . | . | .
CCc1nnc(NC(=O)CSc2nnc(-c3ccc(NS(=O)(=O)c4ccccc4)cc3)o2)s1 | -1.0 | 115.0 | 42.4 | 102.0 | . | . | .
O=C(O)COc1ccccc1/C=N/NC(=O)CSc1nnc(SCc2ccc(Cl)cc2)s1 | 29.0 | 130.0* | -16.7 | 114.0 | 105.0 | 3.0 | 111.0
COc1ccc(S(=O)(=O)NCCSc2ccccc2)cc1OC | 1.0 | 99.0 | 16.5 | 97.0 | . | . | .
COc1ccc(OC)c(CCNC(=O)C(C)n2nc(C)c3c(C)n(-c4ccccc4)nc3c2=O)c1 (stereo not drawn) | 6.0 | 105.0 | 42.4 | 106.0 | . | . | .
Cc1ccc(Cn2cccc2C2=NC(C)CO2)cc1 (stereo not drawn) | 5.0 | 125.0* | -0.6 | 114.0 | 134.0 | 19.0 | 110.0
Cc1ccc2nc(N(CCCN(C)C)C(=O)c3ccco3)sc2c1 | 33.0 | 231.0* | 33.4 | 121.0 | 109.0 | 12.0 | 107.0
Cc1ccc(S(=O)(=O)n2[nH]c(=O)cc2NC(=O)c2cccs2)cc1 | 2.0 | 1.0*[inhibitor] | 13.7 | -4.0*[inhibitor] | 94.0 | -5.0 | 98.0
Cc1ccc(S(=O)(=O)NCc2ccc3[nH]c(C)cc3c2)cc1 | 0.0 | 78.0 | -1.4 | 101.0 | . | . | .
CC(=O)Nc1ccc2nc(NC(=O)c3ccc([N+](=O)[O-])o3)sc2c1 | -1.0 | 99.0 | -8.4 | 98.0 | . | . | .

Bioassay records: PubChem, several laboratories
